From ChEMBL document CHEMBL1147780, “Peptide inhibitors of Dengue virus NS3 protease. Part 1: Warhead” (Bioorg Med Chem Lett, 2006)
Where a SMILES comes first, the peptide text is derived from it. [ ]: non-standard residue; d: D form. The star is where a group is joined. Nle = CCCC[C@H](N)C(=O)O; Bz = O=C(c1ccccc1)*; CF3 = FC(F)(F)*

Target: Genome polyprotein (dengue virus type 2, UniProt P29990)
Assay: Inhibitory activity against CF40.NS3pro from Dengue virus type 2
How it was run: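 Enzyme: truncated dengue 2 NS3 protease fused through a flexible linker to a […] NS2B region. Inhibitors tested in 96-well format in 50 mM Tris, pH 8.5, with 1 mM CHAPS. Values reported as Ki.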

Genome polyprotein, sequence (P29990 1346-1475 limits assumed): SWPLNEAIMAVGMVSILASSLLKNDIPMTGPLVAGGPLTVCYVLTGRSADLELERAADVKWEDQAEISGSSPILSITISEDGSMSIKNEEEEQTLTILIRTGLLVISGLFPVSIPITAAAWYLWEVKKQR
Genome polyprotein, sequence (P29990 1476-2093 limits assumed): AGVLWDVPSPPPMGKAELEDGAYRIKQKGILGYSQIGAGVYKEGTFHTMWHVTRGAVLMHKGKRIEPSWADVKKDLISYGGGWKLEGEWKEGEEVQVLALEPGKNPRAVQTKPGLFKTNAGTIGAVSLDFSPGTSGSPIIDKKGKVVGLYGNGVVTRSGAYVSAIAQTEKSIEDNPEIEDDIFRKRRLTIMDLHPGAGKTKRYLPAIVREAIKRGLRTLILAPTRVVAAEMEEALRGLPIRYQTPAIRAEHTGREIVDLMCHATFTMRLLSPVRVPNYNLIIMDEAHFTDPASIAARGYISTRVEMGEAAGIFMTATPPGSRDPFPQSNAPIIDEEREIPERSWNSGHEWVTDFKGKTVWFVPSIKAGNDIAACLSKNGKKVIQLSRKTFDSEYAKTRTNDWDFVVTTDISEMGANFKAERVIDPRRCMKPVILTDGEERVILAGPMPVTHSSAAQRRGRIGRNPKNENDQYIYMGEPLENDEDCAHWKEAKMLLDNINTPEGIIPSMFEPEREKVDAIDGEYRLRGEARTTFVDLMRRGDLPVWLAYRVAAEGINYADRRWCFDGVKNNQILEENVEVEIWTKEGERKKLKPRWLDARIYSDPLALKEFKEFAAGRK

Compound	Ki
CCCC[C@H](NC(=O)c1ccccc1)C(=O)N[C@@H](CCCCN)C(=O)N[C@@H](CCCN=C(N)N)C(=O)N[C@@H](CCCN=C(N)N)B(O)O	0.043 µM
CCCC[C@H](NC(=O)c1ccccc1)C(=O)N[C@@H](CCCCN)C(=O)N[C@@H](CCCNC(=N)N)C(=O)N[C@@H](CCCNC(=N)N)C(=O)c1nc2ccccc2o1	82.9 µM
CCCC[C@H](NC(=O)c1ccccc1)C(=O)N[C@@H](CCCCN)C(=O)N[C@@H](CCCNC(=N)N)C(=O)N[C@@H](CCCNC(=N)N)C(=O)c1nccs1	42.8 µM
CCCC[C@H](NC(=O)c1ccccc1)C(=O)N[C@@H](CCCCN)C(=O)N[C@@H](CCCN=C(N)N)C(=O)N[C@@H](CCCN=C(N)N)C(=O)NS(=O)(=O)C(F)(F)F	> 500 µM
CCCC[C@H](NC(=O)c1ccccc1)C(=O)N[C@@H](CCCCN)C(=O)N[C@@H](CCCN=C(N)N)C(=O)N[C@@H](CCCN=C(N)N)C(O)C(=O)NCc1ccccc1 (stereo partly specified)	178 µM
CCCC[C@H](NC(=O)c1ccccc1)C(=O)N[C@@H](CCCCN)C(=O)N[C@@H](CCCN=C(N)N)C(=O)N[C@@H](CCCN=C(N)N)C(=O)C(F)(F)F (Bz-[Nle]KRR-CF3)	0.85 µM
CCCC[C@H](NC(=O)c1ccccc1)C(=O)N[C@@H](CCCCN)C(=O)N[C@@H](CCCN=C(N)N)C(=O)N[C@@H](CCCN=C(N)N)C(N)=O (Bz-[Nle]KRR-NH2)	128 µM
CCCC[C@H](NC(=O)c1ccccc1)C(=O)N[C@@H](CCCCN)C(=O)N[C@@H](CCCN=C(N)N)C(=O)N[C@@H](CCCN=C(N)N)C(=O)O (Bz-[Nle]KRR-OH)	> 500 µM
CCCC[C@H](NC(=O)c1ccccc1)C(=O)N[C@@H](CCCCN)C(=O)N[C@H](C(=O)N[C@@H](CCCN=C(N)N)C(N)=O)[C@@H](C)O (Bz-[Nle]KTR-NH2)	> 500 µM
CCCC[C@H](NC(=O)c1ccccc1)C(=O)N[C@@H](CCCCN)C(=O)N[C@H](C(=O)N[C@@H](CCCN=C(N)N)C(=O)O)[C@@H](C)O (Bz-[Nle]KTR-OH)	> 500 µM
CCCC[C@H](NC(=O)c1ccccc1)C(=O)N[C@@H](CCCCN)C(=O)N[C@H](C(=O)N[C@H](C=O)CCCN=C(N)N)[C@@H](C)O (Bz-[Nle]KTR-aldehyde)	> 500 µM
